Measurements reported in ChEMBL document CHEMBL1158076, “Bioactive guaianolides from siyekucai (Ixeris chinensis)” (J Nat Prod, 2006).
Counter-ions that a name gives are not always drawn. The source made the active and inactive calls. No cut-off for these calls is given here.

What was measured:
WI-38 = experiment: Cytotoxicity against human WI38 cells; assay type: functional, cell-based
WI-38 VA13 = experiment: Cytotoxicity against human VA13 cells; assay type: functional, cell-based
A549 [1] = experiment: Inhibition of ICAM1 induction in human A549 cells pretreated for 1 hr in presence of IL1alpha for 6 hrs; assay type: functional, cell-based
A549 [2] = experiment: Inhibition of ICAM1 induction in human A549 cells pretreated for 1 hr in presence of TNFalpha for 6 hrs; assay type: functional, cell-based
A549 [3] = experiment: Cytotoxicity against human A549 cells after 24 hrs by MTT method; assay type: cell-based; conditions: A549, 24 h
Procedure, shortened: (§1)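 A549 cells were exposed to serial dilutions for 24 h and viability was read by MTT, in triplicate cultures. Viability (%) = (experimental − background absorbance)/(control − background absorbance) × 100, and IC50 was derived from it.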

A549 [4] = experiment: Inhibition of ICAM1 induction in human A549 cells <100 uM pretreated for 1 hr at in presence of IL1alpha for 6 hrs; assay type: functional, cell-based
A549 [5] = experiment: Inhibition of ICAM1 induction in human A549 cells at <100 uM pretreated for 1 hr in presence of TNFalpha for 6 hrs; assay type: functional, cell-based
A549 [6] = experiment: Cytotoxicity against human A549 cells at <100 uM after 24 hrs by MTT method; assay type: cell-based; conditions: a549, 24 h; procedure, shortened: as §1
[7] = Cytotoxicity against human Hep G2 cells; assay type: functional, cell-based; conditions: HepG2
A549 [8] = experiment: Inhibition of ICAM1 induction in human A549 cells in presence of IL1alpha; assay type: functional, cell-based

Structure (SMILES)	IC50 (A549 [1])	IC50 (A549 [2])	IC50 (A549 [8])	IC50 (WI-38)	IC50 (WI-38 VA13)	IC50 (A549 [3])	Activity (A549 [4])	Activity (A549 [5])	Activity (A549 [6])	IC50 [7]
COc1cccc2c1C(=O)c1c(O)c3c(c(O)c1C2=O)C[C@@](O)(C(=O)CO)C[C@@H]3O[C@H]1C[C@H](N)[C@H](O)[C@H](C)O1 [DOXORUBICIN HYDROCHLORIDE]				0.7 µM	0.4 µM					
CC(=O)O[C@H]1C(=O)[C@@]2(C)[C@H]([C@H](OC(=O)c3ccccc3)[C@]3(O)C[C@H](OC(=O)[C@H](O)[C@@H](NC(=O)c4ccccc4)c4ccccc4)C(C)=C1C3(C)C)[C@]1(OC(C)=O)CO[C@@H]1C[C@@H]2O [PACLITAXEL]				0.04 µM						
CC1=C2[C@H]3OC(=O)[C@@H](C)[C@@H]3CC[C@@](C)(O)[C@@H]2CC1=O	> 100 µM	> 100 µM		25 µM	130 µM	> 100 µM	inactive	inactive	Non-toxic	230 µM
C[C@@H]1C(=O)O[C@H]2[C@H]1CC[C@@](C)(O)[C@@H]1CC(=O)[C@@H](C)[C@H]21				32 µM	160 µM					230 µM
C=C1C(=O)O[C@@H]2C3=C(C)C(=O)C[C@H]3[C@](C)(O)CC[C@@H]12			20.9 µM	24 µM	22 µM	> 100 µM				23 µM

Now from value to compound, other results behind:

IC50 (A549 [1])	IC50 (A549 [2])	IC50 (A549 [8])	Structure (SMILES)	IC50 (WI-38)	IC50 (WI-38 VA13)	IC50 (A549 [3])	Activity (A549 [4])	Activity (A549 [5])	Activity (A549 [6])	IC50 [7]
10.9 µM	11.4 µM		C=C1C(=O)C[C@@H]2[C@H]1[C@H]1OC(=O)C(=C)[C@@H]1CC[C@@]2(C)O			64.9 µM				
16.4 µM	16.8 µM		C=C1C(=O)O[C@@H]2[C@H]3[C@H](C)C(=O)C[C@H]3[C@](C)(O)CC[C@@H]12	25 µM	27 µM	> 100 µM				22 µM
> 100 µM	> 100 µM		C=C1[C@@H]2[C@H]3OC(=O)C(=C)[C@@H]3CC[C@@](C)(O)[C@@H]2C[C@@H]1O[C@@H]1O[C@H](COC(=O)Cc2ccc(O)cc2)[C@@H](O)[C@H](O)[C@H]1OC(=O)Cc1ccc(O)cc1 [CHINENSIOLIDE E]	23 µM	0.72 µM	> 100 µM	inactive	inactive	Non-toxic	140 µM
> 100 µM	> 100 µM		C=C1C(=O)O[C@@H]2[C@H]3C(=C)[C@@H](O[C@@H]4O[C@H](COC(=O)Cc5ccc(O)cc5)[C@@H](O)[C@H](O)[C@H]4O)C[C@H]3C(=C)C[C@@H](OC(=O)Cc3ccc(O)cc3)[C@@H]12 [IXEROCHINOSIDE]			> 100 µM	inactive	inactive	Non-toxic	
16.1 µM	20.1 µM		C=C1C(=O)O[C@@H]2[C@H]3C(CO)=CC(=O)C3=C(C)CC[C@@H]12	2.7 µM	8.5 µM	> 100 µM				25 µM
